# Active and inactive are the calls of the source. The rule behind the calls is not given here.
# What was measured:
# [1] = tested on: Staphylococcus aureus; assay: Antimicrobial activity against Staphylococcus aureus; assay type: functional, organism-based
# [2] = tested on: Mycobacterium tuberculosis; assay: Antimicrobial activity against Mycobacterium tuberculosis; assay type: functional, organism-based
# [3] = tested on: BGC-823; assay: Induction of mitochondria translocation of Nur77 from nucleus in human BGC823 cells transfected with GFP-Nur77 pretreated with 1 ng/ml leptomycin B at 5 ug/ml after 12 hrs using […] by confocal microscope; assay type: functional, cell-based
# [4] = target: T1, Nuclear receptor subfamily 4immunitygroup A member 1 (Homo sapiens, UniProt P22736); assay: Binding affinity to nuclear orphan receptor Nur77 assessed as conformational change in receptor by CD spectroscopic
# T1 sequence (P22736 whole entry): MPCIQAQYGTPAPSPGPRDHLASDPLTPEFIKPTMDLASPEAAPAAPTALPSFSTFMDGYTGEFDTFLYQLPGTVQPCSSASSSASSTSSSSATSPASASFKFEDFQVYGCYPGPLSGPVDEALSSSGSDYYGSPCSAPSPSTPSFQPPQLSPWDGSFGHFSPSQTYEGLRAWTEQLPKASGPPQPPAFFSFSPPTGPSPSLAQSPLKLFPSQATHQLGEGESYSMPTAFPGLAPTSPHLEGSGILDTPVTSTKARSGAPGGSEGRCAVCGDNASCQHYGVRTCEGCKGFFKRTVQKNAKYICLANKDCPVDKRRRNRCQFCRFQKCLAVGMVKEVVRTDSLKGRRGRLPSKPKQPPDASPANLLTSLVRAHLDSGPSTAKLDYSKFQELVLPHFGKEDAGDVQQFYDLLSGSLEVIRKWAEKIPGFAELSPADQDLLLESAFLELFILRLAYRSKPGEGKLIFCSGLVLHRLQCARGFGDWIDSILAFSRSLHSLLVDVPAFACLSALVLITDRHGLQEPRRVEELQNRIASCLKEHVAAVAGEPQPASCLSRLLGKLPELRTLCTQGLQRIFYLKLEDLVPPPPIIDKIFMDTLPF
# [5] = tested on: Saccharomyces cerevisiae; assay: Antimicrobial activity against Saccharomyces cerevisiae; assay type: functional, organism-based
# [6] = target: T1, Nuclear receptor subfamily 4immunitygroup A member 1; assay: Binding affinity to GST-tagged nuclear orphan receptor Nur77 at 25 degC by fluorescence quenching analysis
# Outline: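 GST-Nur77 intrinsic fluorescence (emission maximum 336 nm) monitored while increasing Csn-B amounts were added; inner-filter contribution estimated with GST alone and subtracted to give corrected quenching curves.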
# [7] = target: Nuclear receptor subfamily 4immunitygroup A member 1 (Homo sapiens, UniProt P22736, Y453A); assay: Binding affinity to Nur77 Y453A mutant expressed in human BGC823 cells; assay type: cell-based, BGC-823
# Chain of Nuclear receptor subfamily 4immunitygroup A member 1 (Homo sapiens, UniProt P22736, Y453A) (P22736 whole entry Y453A): as the sequence (P22736 whole entry) above, with Y453A counted along it
SMILES,IC50 [1],IC50 [2],Activity [3],Activity [4],IC50 [5],Activity [6],Kd [7]
CCCCCCCC1OC(=O)Cc2cc(O)cc(O)c21 (configuration not stated) [CYTOSPORONE C],50 µg/mL,62.5 µg/mL,inactive,inactive,12.5 µg/mL,inactive,–
CC1=C(/C=C/C(C)=C\C=C\C(C)=C\C(=O)O)C(C)(C)CCC1 [ALITRETINOIN],–,–,–,–,–,–,810 nM

# Reference: ChEMBL document CHEMBL1221214, “Cytosporone B is an agonist for nuclear orphan receptor Nur77” (Nat Chem Biol, 2008)
